Data set [1] deals with T1, Hepatocyte growth factor receptor (Homo sapiens, UniProt P08581). Briefly: Inhibition of c-Met (unknown origin) using poly Glu-Tyr as substrate preincubated for 10 mins followed by ATP addition by phosphoenolpyruvate/pyruvate kinase/lactate dehydrogenase coupled radiometric assay.
For data set [2], the target named is T1, Hepatocyte growth factor receptor. Briefly: Inhibition of c-MET in human SNU-5 cells measured after 6 hrs by steady-glo luciferase reporter gene assay. The data set is classed as cell-based.
Data set [3] is described as follows: Unbound intrinsic clearance in human hepatocytes assessed per million cells. It is filed as ADME, cell-based, Hepatocyte.
Data set [4] is described as follows: Unbound intrinsic clearance in mouse hepatocytes assessed per million cells. The data set is classed as ADME, cell-based, Hepatocyte.
Data set [5] is described as follows: Stability in rat hepatocytes after 30 mins. It is filed as ADME, cell-based, Hepatocyte. The note with it: read-out: Stabilty.
A short description of data set [6]: Stability in human liver microsomes after 30 mins.
Data set [7] can be described thus: Stability in rat liver microsomes after 30 mins.
The target in data set [8] is cGMP-inhibited 3',5'-cyclic phosphodiesterase 3A (Homo sapiens, UniProt Q14432). Briefly: Inhibition of recombinant human N-terminal GST/His-tagged PDE3A (669 to 1141 residues) expressed in baculovirus infected Sf9 insect cells using iFL-cAMP as substrate preincubated for 15 mins followed by substrate addition and measured after 40 mins by fluorescence assay.
The species named for data set [9] is Homo sapiens. Description: Selectivity ratio of IC50 for inhibition of recombinant human N-terminal GST/His-tagged PDE3A (669 to 1141 residues) expressed in baculovirus infected Sf9 insect cells to IC50 for inhibition of c-MET in human SNU-5 cells.
A short description of data set [10]: Clearance in rat at 0.9 mg/kg, iv. The data set is classed as ADME, organism-based. The note with it: in vivo. The procedure, abridged: (§1)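 Rats received IV 0.9 mpk or PO 2.6 mpk, the oral dose formulated in 0.5% MC/0.1% Tween 80. PK parameters were derived from the IV and PO dosing arms.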
Data set [11] can be described thus: Volume of distribution at steady state in rat at 0.9 mg/kg, iv. It is filed as ADME, organism-based. The note with it: in vivo, read-out: Vdss. The procedure, abridged: as §1
Data set [12] is described as follows: Half life in rat at 0.9 mg/kg, iv. The settings on record: in vivo. It is filed as ADME, organism-based. A digest of the protocol:
as §1

Data set [13] can be described thus: Cmax in rat at 2.6 mg/kg, po. The data set is classed as ADME, organism-based. On the set-up: route oral, dose 2.6 mg/kg. The note with it: in vivo. A digest of the protocol:
as §1

Data set [14] can be described thus: AUC in rat at 2.6 mg/kg, po. On the set-up: dose 2.6 mg/kg. It is filed as ADME, organism-based. The settings on record: in vivo. The procedure, abridged: as §1
Data set [15] can be described thus: Oral bioavailability in rat at 2.6 mg/kg. It is filed as ADME, organism-based. The settings on record: in vivo. The procedure, abridged: as §1
Data set [16] can be described thus: Clearance in mouse at 0.8 mg/kg, iv. The data set is classed as ADME, organism-based. The settings on record: in vivo. A digest of the protocol:
(§2)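 Mice received IV 0.8 mpk or PO 13 mpk, the oral dose in 0.5% MC/0.1% Tween 80 vehicle. Parameters came from the respective IV or PO dosing.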

A short description of data set [17]: Volume of distribution at steady state in mouse at 0.8 mg/kg, iv. It is filed as ADME, organism-based. The note with it: in vivo, read-out: Vdss. The procedure, abridged: as §2
The nature of data set [18]: Half life in mouse at 0.8 mg/kg, iv. It is filed as ADME, organism-based. The settings on record: in vivo. The procedure, abridged: as §2
The nature of data set [19]: Cmax in mouse at 13 mg/kg, po. The data set is classed as ADME, organism-based. On the set-up: route oral, dose 13 mg/kg. The settings on record: in vivo. The procedure, abridged: as §2
Data set [20] is described as follows: AUC in mouse at 13 mg/kg, po. On the set-up: dose 13 mg/kg. The note with it: in vivo. The data set is classed as ADME, organism-based. A digest of the protocol: as §2
Data set [21] in a line: Oral bioavailability in mouse at 13 mg/kg. It is filed as ADME, organism-based. The note with it: in vivo. A digest of the protocol:
as §2

A short description of data set [22]: Clearance in dog at 0.8 mg/kg, iv. The data set is classed as ADME, organism-based, Canis lupus familiaris. The settings on record: in vivo. The procedure, abridged:
(§3)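 For dogs, dosing was IV 0.8 mpk or PO 12 mpk, the oral formulation being 30% PG/10% Solutol/1% HPMC-AS. IV and PO parameters were obtained from the corresponding arms.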

Data set [23] is described as follows: Volume of distribution at steady state in dog at 0.8 mg/kg, iv. It is filed as ADME, organism-based, Canis lupus familiaris. The settings on record: in vivo, read-out: Vdss. A digest of the protocol: as §3
Data set [24] in a line: Half life in dog at 0.8 mg/kg, iv. The settings on record: in vivo. The data set is classed as ADME, organism-based, Canis lupus familiaris. A digest of the protocol:
as §3

Data set [25] is described as follows: Cmax in dog at 12 mg/kg, po. It is filed as ADME, organism-based, Canis lupus familiaris. Further details: route oral, dose 12 mg/kg. The settings on record: in vivo. A digest of the protocol: as §3
Data set [26] in a line: AUC in dog at 12 mg/kg, po. It is filed as ADME, organism-based, Canis lupus familiaris. Further details: dose 12 mg/kg. The note with it: in vivo. A digest of the protocol: as §3
A short description of data set [27]: Oral bioavailability in dog at 12 mg/kg. The note with it: in vivo. It is filed as ADME, organism-based, Canis lupus familiaris. The procedure, abridged:
as §3

The nature of data set [28]: Clearance in monkey at 0.9 mg/kg, iv. It is filed as ADME, organism-based, Macaca mulatta. The note with it: rhesus monkey, in vivo.
A short description of data set [29]: Volume of distribution at steady state in monkey at 0.9 mg/kg, iv. The data set is classed as ADME, organism-based, Macaca mulatta. The settings on record: rhesus monkey, in vivo, read-out: Vdss.
Data set [30] in a line: Half life in monkey at 0.9 mg/kg, iv. It is filed as ADME, organism-based, Macaca mulatta. The settings on record: rhesus monkey, in vivo.
The subject of data set [31] is SNU-5. Description: Antitumor activity against human SNU-5 cells xenografted in SCID mouse assessed as tumor regression measured 38 days post tumor implantation. The data set is classed as functional. The procedure, abridged: (§4)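 SCID mice carrying SNU-5 tumors were dosed at 3, 10 or 30 mpk. Tumor growth was compared with untreated controls as T/C. Body weight was followed through the dosing regimen.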
In general terms: In xenograft studies the graft and the host belong to different species.

In data set [32] the test system is SNU-5. Description: Antitumor activity against human SNU-5 cells xenografted in SCID mouse assessed as tumor regression at 30 mg/kg qd measured 38 days post tumor implantation relative to control. The data set is classed as functional. A digest of the protocol:
as §4

In data set [33] the test system is SNU-5. Description: Antitumor activity against human SNU-5 cells xenografted in SCID mouse assessed as tumor growth at 3 mg/kg qd measured 38 days post tumor implantation relative to control. It is filed as functional. A digest of the protocol:
as §4

Data set [34] deals with SNU-5. Briefly: Antitumor activity against human SNU-5 cells xenografted in SCID mouse assessed as tumor growth at 10 mg/kg qd measured 38 days post tumor implantation relative to control. It is filed as functional. A digest of the protocol:
as §4

The nature of data set [35]: Toxicity in human SNU-5 cells xenografted SCID mouse assessed as body weight loss at 30 mg/kg qd. The data set is classed as organism-based. The note with it: in vivo. A digest of the protocol: as §4
Data set [36] can be described thus: Clearance in rat at 1 mg/kg, iv. It is filed as ADME, organism-based. The settings on record: in vivo.
Data set [37] is described as follows: Half life in rat at 1 mg/kg, iv. It is filed as ADME, organism-based. The note with it: in vivo.

cGMP-inhibited 3',5'-cyclic phosphodiesterase 3A, sequence (Q14432 whole entry, the tested form may be a part): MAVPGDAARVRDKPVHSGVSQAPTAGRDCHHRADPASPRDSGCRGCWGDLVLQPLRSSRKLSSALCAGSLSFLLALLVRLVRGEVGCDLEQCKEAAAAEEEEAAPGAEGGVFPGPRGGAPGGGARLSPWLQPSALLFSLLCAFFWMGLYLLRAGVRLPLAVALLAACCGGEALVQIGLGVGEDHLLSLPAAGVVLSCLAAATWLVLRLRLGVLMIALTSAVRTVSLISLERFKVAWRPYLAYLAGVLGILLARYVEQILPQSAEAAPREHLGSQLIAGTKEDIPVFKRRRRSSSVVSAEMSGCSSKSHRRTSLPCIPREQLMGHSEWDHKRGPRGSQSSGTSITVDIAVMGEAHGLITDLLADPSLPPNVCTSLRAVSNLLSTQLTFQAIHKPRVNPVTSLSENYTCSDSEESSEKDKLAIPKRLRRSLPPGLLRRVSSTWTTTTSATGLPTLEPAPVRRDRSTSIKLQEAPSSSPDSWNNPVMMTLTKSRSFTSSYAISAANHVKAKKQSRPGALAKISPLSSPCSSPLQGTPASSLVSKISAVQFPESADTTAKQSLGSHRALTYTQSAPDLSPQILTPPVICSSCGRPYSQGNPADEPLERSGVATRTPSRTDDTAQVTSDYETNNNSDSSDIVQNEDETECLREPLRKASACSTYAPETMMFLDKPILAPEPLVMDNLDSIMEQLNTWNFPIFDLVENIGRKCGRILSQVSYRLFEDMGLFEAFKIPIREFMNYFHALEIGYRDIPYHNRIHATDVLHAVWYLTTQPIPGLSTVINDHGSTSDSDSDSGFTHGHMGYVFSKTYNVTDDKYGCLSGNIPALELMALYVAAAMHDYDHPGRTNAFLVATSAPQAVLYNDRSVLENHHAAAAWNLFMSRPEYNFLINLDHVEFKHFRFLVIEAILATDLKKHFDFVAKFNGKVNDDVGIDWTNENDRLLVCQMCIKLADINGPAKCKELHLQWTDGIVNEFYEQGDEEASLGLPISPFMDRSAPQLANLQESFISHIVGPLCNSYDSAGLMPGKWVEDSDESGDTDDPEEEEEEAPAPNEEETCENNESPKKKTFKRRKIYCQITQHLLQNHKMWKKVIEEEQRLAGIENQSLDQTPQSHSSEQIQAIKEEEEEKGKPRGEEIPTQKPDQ
T1 sequence (P08581 whole entry): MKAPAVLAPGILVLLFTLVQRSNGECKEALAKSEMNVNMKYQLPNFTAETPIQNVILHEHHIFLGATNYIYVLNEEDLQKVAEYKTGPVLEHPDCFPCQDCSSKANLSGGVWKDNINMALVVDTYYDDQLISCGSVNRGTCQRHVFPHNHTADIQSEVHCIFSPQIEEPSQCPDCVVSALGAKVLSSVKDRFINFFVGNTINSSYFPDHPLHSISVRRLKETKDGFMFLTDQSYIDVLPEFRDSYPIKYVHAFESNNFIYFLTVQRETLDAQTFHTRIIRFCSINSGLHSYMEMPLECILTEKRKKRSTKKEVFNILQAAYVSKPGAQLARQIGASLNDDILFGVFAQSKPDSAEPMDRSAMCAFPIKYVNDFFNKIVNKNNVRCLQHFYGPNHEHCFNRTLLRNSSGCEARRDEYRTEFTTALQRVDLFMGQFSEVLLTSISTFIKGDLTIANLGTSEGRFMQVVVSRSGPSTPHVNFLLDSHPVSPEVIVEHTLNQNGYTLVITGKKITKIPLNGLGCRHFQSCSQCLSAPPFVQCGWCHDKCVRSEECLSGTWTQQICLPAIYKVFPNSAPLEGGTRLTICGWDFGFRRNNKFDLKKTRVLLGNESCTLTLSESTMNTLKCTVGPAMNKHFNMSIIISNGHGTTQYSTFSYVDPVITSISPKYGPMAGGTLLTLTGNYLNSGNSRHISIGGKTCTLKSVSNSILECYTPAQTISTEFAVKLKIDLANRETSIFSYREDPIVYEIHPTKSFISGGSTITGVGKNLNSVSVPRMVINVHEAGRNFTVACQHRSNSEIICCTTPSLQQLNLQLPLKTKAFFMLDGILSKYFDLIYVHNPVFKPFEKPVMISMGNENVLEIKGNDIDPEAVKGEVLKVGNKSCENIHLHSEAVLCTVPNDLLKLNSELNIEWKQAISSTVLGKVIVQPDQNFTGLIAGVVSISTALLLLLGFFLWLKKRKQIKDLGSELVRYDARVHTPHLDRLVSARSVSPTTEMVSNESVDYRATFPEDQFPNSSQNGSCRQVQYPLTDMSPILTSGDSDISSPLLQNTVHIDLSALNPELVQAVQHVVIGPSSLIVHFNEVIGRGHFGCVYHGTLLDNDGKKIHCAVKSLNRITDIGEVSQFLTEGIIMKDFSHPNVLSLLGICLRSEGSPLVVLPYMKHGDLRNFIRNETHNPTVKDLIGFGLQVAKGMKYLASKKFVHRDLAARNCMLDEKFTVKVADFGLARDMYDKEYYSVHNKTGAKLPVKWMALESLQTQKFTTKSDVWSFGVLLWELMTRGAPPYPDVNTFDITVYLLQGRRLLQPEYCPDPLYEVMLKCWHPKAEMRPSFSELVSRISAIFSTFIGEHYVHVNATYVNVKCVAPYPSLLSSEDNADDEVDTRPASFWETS

With `CC(c1ccc2ncccc2c1)c1nnc2sc(-c3cnn(C)c3)nn12` (racemic), the inhibition constant Ki in [1] worked out at 50 nM. This compound displayed a concentration for half-maximal inhibition (IC50) in [2] of 30 nM. Further, the CL free in data set [3] amounted to 3.2 µL/min; in data set [4] it was 7.4 µL/min.
Take `Oc1cccc(Cc2nnc3sc(Nc4cccc(Cl)c4)nn23)c1`: the remaining at 0.5 h in data set [5] came out at 55%.
`Oc1ccc(Cn2cnc3ncc(-c4ccc(F)cc4)nc32)cc1`: the remaining at 0.5 h in data set [6] stood at 51%; in [7], 56%.
Consider `Oc1ccc(Cc2nnc3sc(Nc4cccc(Cl)c4)nn23)cc1Cl`, for which, in [5], the remaining at 0.5 h is 63%.
`C[C@H](c1ccc2ncccc2c1)c1nnc2sc(-c3cnn(C)c3)nn12` had a Ki in [1] of 240 nM. Further, the results for the half-inhibitory concentration (IC50) in [2] and in [8] were 84 nM and 7900 nM, respectively. For the same compound, the CL free was 5.8 µL/min in data set [3] and 7 µL/min in data set [4]. The Ratio IC50 in data set [9] came to 95.
Regarding `Oc1ccc(Cc2nnc3sc(Nc4ccccc4)nn23)cc1`, the values for the remaining at 0.5 h in data set [6] and in data set [7] were 68% and 40%, respectively.
The compound `Cn1cc(Nc2nn3c(C(F)(F)c4ccc5ncccc5c4)nnc3s2)cn1` came in with a Ki in data set [1] of 21 nM. Also, the IC50 in [2] amounted to 4 nM; in data set [8] it was 8070 nM. In data set [9], the Ratio IC50 is 2020. In addition, the clearance in data set [10] is 25 mL/min/kg; in data set [16], 21 mL/min/kg; in [22] it was 14 mL/min/kg; in data set [28], 23 mL/min/kg. Besides, the Vd was determined as 0.7 L/kg in data set [11], 1 L/kg in data set [17], 1.6 L/kg in data set [23] and 1.2 L/kg in [29]. Moreover, the half-life in data set [12] was 1.4 h; in [18] it was 1.8 h; in [24] it was 3.6 h; in data set [30], 2 h. Moreover, the Cmax was determined as 150 ng/mL in data set [13], 4800 ng/mL in [19] and 1300 ng/mL in [25]. The AUC in [14] was determined as 0.6 µg/h/mL; in data set [20], 16 µg/h/mL; in data set [26], 9.9 µg/h/mL. For the same compound, the bioavailability came out at 29% in [15], 100% in data set [21] and 66% in data set [27]. Moreover, the Activity result was “Dose-dependent effect” in [31], -23.9% in [32] and “Non-Toxic” in data set [35]. Also, the T/C in data set [33] is recorded as 16.6%; in [34], 54.2%.
For `Clc1cccc(Nc2nn3c(Cn4ccc5ncccc54)nnc3s2)c1`, the remaining at 0.5 h in data set [5] worked out at 60%.
Consider `Clc1cccc(Nc2nn3c(Cc4ccc5c(c4)OCO5)nnc3s2)c1`, for which, in [5], the remaining at 0.5 h is 64%.
As for `Cn1cc(-c2nn3c(Cc4ccc5ncccc5c4)nnc3s2)cn1`, the CL free in [3] came to 4.8 µL/min; in [4], 6.2 µL/min. In [36], the clearance turned out to be 24.5 mL/min/kg. This compound also had a half-life in [37] of 1.1 h.
Take `Cc1nn(C)cc1-c1nn2c([C@@H](C)c3ccc4ncccc4c3)nnc2s1`: the IC50 in data set [2] is 3 nM; in [8], 100 nM. In addition, the Ratio IC50 in data set [9] is 33.
`Oc1ccc(Cc2nnc3sc(Nc4cccc(Cl)c4)nn23)cc1F`: in data set [5], the remaining at 0.5 h was 56%.
On to `Cc1nn(C)cc1-c1nn2c([C@H](C)c3ccc4ncccc4c3)nnc2s1`, for which the IC50 in [2] came to 3 nM; in data set [8] it was 200 nM. The Ratio IC50 in [9] was 67.
Consider `Clc1cccc(Nc2nn3c(Cc4ccc5ncccc5c4)nnc3s2)c1`, for which the remaining at 0.5 h in [5] came to 45%.
As to `Oc1ccc(Cc2nnc3ccc(-c4ccc(F)cc4)nn23)cc1`, the remaining at 0.5 h in [6] was determined as 50%; in [7], 32%.
As for `Oc1ccc(Cc2nnc3n2N=C(c2ccc(F)cc2)CS3)cc1`, the remaining at 0.5 h in data set [6] was determined as 73%; in [7] it was 2.6%.
Consider `C[C@@H](c1ccc2ncccc2c1)c1nnc2sc(Nc3cnn(C)c3)nn12`, for which affinity in data set [1] was put at a Ki of 20 nM. Further, the values for the IC50 in data set [2] and in [8] were 5 nM and 3000 nM, respectively. Also, the Ratio IC50 in data set [9] stood at 600.

A word on the Ki: it is a dissociation constant, usually derived from enzyme kinetics or from competition with a known ligand. What is called IC50 is the concentration that inhibits the measured activity by half. For orientation: clearance means the volume of plasma or blood freed of the substance per unit of time. One may read the half-life as the time needed for the level to fall by half in the phase considered. As a reminder, the Cmax is the peak of the concentration-time curve. As a reminder, the bioavailability is the share of a dose that reaches the circulation, judged against a reference dose that is usually intravenous. As a reminder, the T/C is the ratio of treated to control.

(Values after ChEMBL document CHEMBL4706768, “Discovery of Potent, Selective Triazolothiadiazole-Containing c-Met Inhibitors” (ACS Med Chem Lett, 2021).)
